Laboratory results published in the RNAGym collection of RNA variant scans (doi:10.1126/science.aae0568).
Fewer inactive variants are shown than the library holds.

B1: tRNA (parent)
chain: GUUCCGUUGGCGUAAUGGUAACGCGUCUCCCUCCUAAGGAGAAGACUGCGGGUUCGAGUCCCGUACGGAACG

Variants of: B1
Assay: yeast fitness relative to wild type (ratio to wild type); higher = fitter; tRNA-Arg(CCU), competitive growth, 37 C, YPD
In short: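 Start and end populations of a pooled competition were compared by 100-nucleotide paired-end sequencing of gene amplicons. The Saccharomyces cerevisiae strains carried tRNA-Arg(CCU) gene variants at the native genomic locus, synthesised with a 3% per-site mutation rate at 69 sites, and competed in YPD at 37°C for 24 hours in six parallel replicates. Darwinian fitness relative to wild type was based on the change in genotype frequencies. Genotypes required ≥ 100 starting reads, and estimates < 0.5 were set to 0.5.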

First: GUUCCGUUGGCGGUAAUGUAACGCGUCUCCCUCCUAAGGAGAAGACUGCGGGUUCGAGUCCCGUACCGAACG
Second: GUUCCGUUGGCGCAAUGGUAACGCGUCUCCCUCCUAAGGAGAAGACUGCGGGUUCAAGUCCCGUAUGGAACG
The yeast fitness of the first is lower: no more than 0.5 for the first, 0.696 for the second.

First: GUUCCGUUGGCGGAAUGGUUACGCGUCUCCCUCCUAAGGAGAAGACUGCGGGUUCGAGUCCCGUACGGAACG
Second: GUUCCGUUGGCGCAAUGGUAACGCGUCUCCCUCCUAAGGAGAAGACUGCGGGUUCGAGGCCCGUACGCAACG
The yeast fitness of the first is higher: 1.03 for the first, no more than 0.5 for the second.

GUUCCGUUGGCGCAAUGGAAUCGAGUCUCCCUCCUAAGGAGAAGACUGCGGGUCCGAGCCCCGUACGGGACG and GUUCCGUUGGCGGAAUGGUUACGCGUCUCCCUCCUAAGGAGAAGACUGCGGGUUCGAGACCCGUAUGGAACG cannot be ordered by yeast fitness: no more than 0.5 for the first, no more than 0.5 for the second.

First: GUUCCGUUGGCGGAAUGGUAACGCGUCUCCCUCCUAAGGAGAAGACUGCGGGUUCGAGUCCCGUACGGAGCG
Second: GUUCCGUUGGCGGAAUGGUAACGCGUCUCCCUCCUAAGGAGAAGACUGCGGGUUCGAGUCCCGUACGGACCG
The yeast fitness of the first is lower: 0.831 for the first, 0.843 for the second.

First: GUUCCGUUGGCGGAAUGGUAACGCGUCUCCCUCCUAAGGAGAAGACUGCGGGUUCGAGUCCCGUACGGAUCG
Second: GUUCCGUUGGCGGAAUGGUAACGCGUCUCCCUCCUACGGAGAAGACUGCGGGUUCGAGUCCCGUACGGAGCG
The yeast fitness of the first is higher: 1.11 for the first, 0.539 for the second.

Compared with GUUCCGUUGGCGCAAUGGUAACGCGUCUCCCUCCUAAGGAGAAGACCGCGGGUUCCAGUCCCGUACGGAACG, GUUCCGUUGGCGGAAUGGUAAUGCGUCUCCAUCCUAAGGAGAAGACUGCGGGUUCGAGUCCUGUCCGGAACG is lower in yeast fitness: 0.544 for the first, no more than 0.5 for the second.

Going from GUUCCGUUGGCGGAAUGGUAACGCGUCUCCCUCCUAAGGAGAAGUCUGCGGGUUCGAGUCCCGUACGGACCG to GUUCCGUUGGCGCAAUGGUAACGCGUCUCCCCCCUAAGGAGAAGACUGCGGGUUCGAGUCCCGUACGGAACG, the yeast fitness rises from 0.649 to 0.88.

Going from GUUCCGUUGGCGCAAUGGUAACGCGCCUCCCUCCUAAGGAGAAGACUGCGGGUUCGAGUCCCGUACGGAACG to GUUCCGUUGGCGGAAUGGUAUCGCGUCUCCCUCCUAAGGAGAAGACUGCGGGUUCGAGUCCCGUACGGAACG, the yeast fitness rises from 0.809 to 1.09.

Compared with GUUCCGUUGGCGCAAUGGUAACGCGUCUCCCUCCUAAGGAGAAGACUGCGGGUUCGAGUCCCGCACGGAACG, GUUCCGUUGGCGGGAUAGUAACGCGUCUCCCUCCUAAGCAGAAGACUGCGGGUUCGAGUCCCGUACGGAACG is lower in yeast fitness: 1.04 for the first, 0.758 for the second.

First: GUUCCGUUGGCGGAAUGGUAAUGCGUCUCCAUCCUAAGGAGAAGACUGCGGGUUCGAGUCCCGUACGGAUCG
Second: GUUCCGUUGGCGCAAUGGUAACGCGUCUCCCUCCUAAGGAGAAGACUGCGGAUUCGAGUCCCGUACGGAACG
The yeast fitness of the first is lower: no more than 0.5 for the first, 0.735 for the second.

Compared with GUUCCGUUGGCGCAAUGGUAACGCGUCUCCCUCCUAAGGAGAACACUGCGGGUUCGAGUCCCGUACGGAACG, GUUCCGUUGGCGCAAUGGUAACGCGUCUCCCUCCUAAGGAGAAGACUGCGGGUUCGAAUCCCGUACGGACCG is lower in yeast fitness: 0.913 for the first, 0.817 for the second.

First: GUUCCGUUGGCGCAAACGUAACGCGUCUCCCUCUUAAGGAGAAGACUGCGGGUUCGAGUCCCGUACGGAACG
Second: GUUCCGUUGGCGGAAUGGUAACGCGUCUCCCUCCUCAGGAGAAGACUGCGGGUUCGAGUCCCGUACGGAACG
The yeast fitness of the first is lower: no more than 0.5 for the first, 0.52 for the second.

Compared with GUUCCGUUGGCGGAAUGGUAACGCGUCUCCCUCCUGAGGAGAAGACUGCGGGUUCGAGUCCCGUACGGAACG, GUUCCGUUGGCGCAAUGGUAACGCGUCUCCCUCCUAAGGAGAAGACUGCGCGUCCGAGUCCCGUACGGAACG is lower in yeast fitness: 0.913 for the first, no more than 0.5 for the second.

First: GUUCCGUUGGCGCAAUGGUAACGCGUCUCCCUCCUAAGGAGAAGACUCCGGGUUCGAGUCCCGUACGGAACG
Second: GUUCCGUUGGCGGAAUGGUGAGGCGUCUCCCUCCUAAGGAGAAGACUGCGGGUUCGAGUCCCGUACGGAACG
The yeast fitness of the first is higher: 0.906 for the first, 0.581 for the second.

First: GUUCCGUUGGCGCAAUGGUAACGCGUCUCCCUCCUAAGGAGAAGACUGCAGGUUCGAGUCCCGUACGGAACG
Second: GUUCCGUUGGCGCAAUGGUAACGCGUCCCCCUCCUAAGGAGAAGACUGCGGGUUCGAGUCCCGUACGGAACG
The yeast fitness of the first is higher: 0.874 for the first, 0.838 for the second.

GUUCCGUUGGCGGCAUGGUAACGCGUCUCCCUCCUAAGCAAAAGACUGCGGGUUCGAGUGUGGUUCGGAACG and GUUCCGUUGGCGCAAUGGUAACGCGUCUCCCUCCUAAGGAGAAGACAGCGGGUUCGAGUCCCGUACGAAACG cannot be ordered by yeast fitness: no more than 0.5 for the first, no more than 0.5 for the second.

First: GUUCCGUUGGCGCAAUGGUAACGCGUCUCCCUCCUAAGGAGAACACUGCGGGUUCGAAUCCCGUACGGAACG
Second: GUUCCGUUGGCGCAAGGGUAACGCGUCUCCCUCCUAAGGAGAAGACUGCGGGUUCGAGUCCCGUGCGGAACG
The yeast fitness of the first is higher: 0.927 for the first, 0.572 for the second.

First: GUUCCGUUGGCGCAAUGGUAACGCGUCUCCCUCCUAAGGAGAAGACCGCGGGUUCGAGUCCCGUGCGGAACG
Second: GUUCCGUUGGCGGCAUGGUAACGCGUCUCCCUCCUAAGGAGUAGACUGCGAGUACAAGUCCCGUACGGAACG
The yeast fitness of the first is higher: 0.766 for the first, no more than 0.5 for the second.

GUUCCGUUGGCGCAAUGGUAACGCGGUUCCCUCCUAAGGAGAAGACUGUGGGUUCGAGUCCCGUAUGGAACG showed a yeast fitness of 0.801.
